Source: publication PMC3088362 (Journal of the American Society for Mass Spectrometry, 2010)

Key:
Format in all cases: biochemical
human TPST-2 [1] = target: T1, human TPST-2 (Homo sapiens, UniProt O60704); experiment: LC-MS initial-velocity kinetics, Reaction 2: sulfation of sY15CCR8
T1 sequence (O60704 25-377 limits assumed): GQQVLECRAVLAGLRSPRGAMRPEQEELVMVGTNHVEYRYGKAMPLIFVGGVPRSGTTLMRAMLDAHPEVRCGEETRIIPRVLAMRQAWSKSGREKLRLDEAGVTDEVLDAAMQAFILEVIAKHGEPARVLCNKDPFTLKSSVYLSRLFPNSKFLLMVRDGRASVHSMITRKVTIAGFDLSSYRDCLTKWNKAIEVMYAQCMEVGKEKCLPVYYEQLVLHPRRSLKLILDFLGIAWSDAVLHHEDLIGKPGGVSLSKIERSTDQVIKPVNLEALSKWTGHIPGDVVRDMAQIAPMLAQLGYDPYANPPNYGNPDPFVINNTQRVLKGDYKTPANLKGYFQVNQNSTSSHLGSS
How it was run: (§1)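 Enzyme was soluble HPC4-epitope-tagged human TPST-2 (transferrin signal peptide), affinity-purified from stably transfected CHO-K1 cells. PAPS and peptide were varied as a matrix in 20 mM MOPS pH 7.5, 100 mM NaCl, 10% glycerol at 30 °C. Reactions started with 250–750 nM enzyme, ran 6–20 min, and were quenched with methanol (0.5 µM final internal standard). Product was read by RP-LC negative-ESI SIM against a calibration curve. Data were fit to the ping-pong equation; kcat/Km came from fitted constants.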

human TPST-2 [2] = target: T1, human TPST-2; experiment: 35S-sulfation of factor IX by TPST-2; settings: with (lane 1) or without (lane 2) TPST-2; 6 h at 37°C, pH 6.9; autoradiography
human TPST-2 [3] = target: T1, human TPST-2; experiment: LC-MS initial-velocity kinetics, Reaction 1: sulfation of nonCCR8
How it was run: as §1

human TPST-2 [4] = target: T1, human TPST-2; experiment: Product inhibition by PAP, Reaction 2; settings: pH 7.5, 30°C
human TPST-2 [5] = target: T1, human TPST-2; experiment: Product inhibition by PAP, Reaction 1
How it was run: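 Initial rates of nonCCR8 sulfation by HPC4-purified soluble human TPST-2 were measured at fixed PAP levels. Buffer was 20 mM MOPS pH 7.5, 100 mM NaCl, 10% glycerol, 30 °C. Reactions were quenched with methanol containing internal standard, and product was quantified by LC-ESI-MS SIM. Data were fit by nonlinear regression to competitive or noncompetitive inhibition equations. Two or three independent experiments.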

VTDsYYYPDI [sY15CCR8]
specificity constant kcat/Km of sY15CCR8 (human TPST-2 [1]; Reaction 2, for sY15CCR8, calculated from Table 1 values): 430 M⁻¹ s⁻¹
estimated Vmax (human TPST-2 [1]; Reaction 2, from intercept replots, pH 7.5, 30°C): 1.7 mU/mg protein
substrate preference by specificity constants, Reaction 2 (human TPST-2 [1]; sY15CCR8 compared with PAPS): preferred than PAPS
substrate suitability by kcat/Km (human TPST-2 [1]; sY15CCR8 compared with nonCCR8): more suitable substrate than nonCCR8

factor IX: recombinant human factor IX, BeneFIX, Wyeth Pharmaceuticals Inc.
35S-sulfuryl group transfer to factor IX (human TPST-2 [2]): occurred only in the presence TPST-2

Nc1ncnc2c1ncn2[C@@H]1O[C@H](COP(=O)(O)OS(=O)(=O)O)[C@@H](OP(=O)(O)O)[C@H]1O [PAPS, 3′-phosphoadenosine 5′-phosphosulfate, reference compound]
substrate preference by specificity constants, Reaction 1 (human TPST-2 [3]; PAPS compared with nonCCR8): preferred substrate over nonCCR8
specificity constant kcat/Km for PAPS (human TPST-2 [3]; Reaction 1, for PAPS, calculated from Table 1 values): 590 M⁻¹ s⁻¹
specificity constant kcat/Km of PAPS (human TPST-2 [1]; Reaction 2, for PAPS, calculated from Table 1 values): 280 M⁻¹ s⁻¹

VTDYYYPDI [nonCCR8]
specificity constant kcat/Km (human TPST-2 [3]; Reaction 1, for nonCCR8, calculated from Table 1 values): 270 M⁻¹ s⁻¹
estimated Vmax (human TPST-2 [3]; Reaction 1, calculated from intercept replots, pH 7.5, 30°C): 6.7 mU/mg protein
Km of nonsulfated CCR8 peptide relative to monosulfated peptide (human TPST-2 [3]; ratio to Km of sY15CCR8): at least five

Nc1ncnc2c1ncn2[C@@H]1O[C@H](COP(=O)(O)O)[C@@H](OP(=O)(O)O)[C@H]1O [PAP]
PAP inhibition mode with respect to PAPS (human TPST-2 [4]; PAPS varied 5-25 µM, sY15CCR8 25 µM): competitively
PAP inhibition mode with respect to sY15CCR8 (human TPST-2 [4]; sY15CCR8 varied 5-25 µM, PAPS 25 µM): noncompetitively
PAP inhibition patterns, Reaction 1, compared with Reaction 2 (human TPST-2 [5]; Reaction 1, with respect to PAPS and nonsulfated CCR8, data not shown): The same PAP inhibition patterns were observed with respect to PAPS and nonsulfated CCR8 substrates
KI', product inhibition constant for PAP versus nonCCR8 (human TPST-2 [5]; Reaction 1, pH 7.5, 30°C, mean of two or three independent experiments): 1200 nM
